HCT116 PTEN-null: growth suppressors of cells with PTEN tumor suppressor deletion; HCT116 PTEN-null viability, CellTiter-Glo, 60 h; active compounds read low; viability, % at 10 µM; 140,000 tested, 1.2% active; AID 827;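 active = viability at or below a set limit, 4 SD under the median of all tested compounds, cut at about 3.7% in these data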;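 also: PTEN knockout HCT116 line with beta catenin targeted HCT116 as companion control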
H69AR inhibit: blocks growth of human H69AR lung tumor cells | viability, % at 10 µM | 85,000 tested, 6% active | H69AR lung tumor viability, ATP luminescence, 72 h; active compounds read low;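 active = viability at or below 40%; inactive = viability above 40%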;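 also: multidrug resistant small cell line overexpressing MRP-1 efflux transporter; 100% = mean luminescence of untreated control wells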
HCT116 bCat-KO: beta-catenin-lacking colon tumor cell growth suppression. AID 818. 140,000 tested, 1.5% active. HCT116 beta-catenin knockout viability, CellTiter-Glo, 60 h; active compounds read low. viability, % at 10 µM;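 active = viability at or under a set limit, the compound median less 4 SD, cut at about 6% in these data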;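 also: 0% = Hyamine 1622 control at 20 µM and 100% = untreated cell control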
Fibroblast inh: blocks proliferation of human lung fibroblasts; LL 47 human lung fibroblast viability, ATP luminescence; active compounds read low; viability, % at 10 µM; 85,000 tested, 1.1% active; AID 719;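 active = viability at or below 50% in the single dose screen; inactive = viability above 50%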;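 also: compound exposure lasted 72 h before the ATP readout; 100% = median luminescence of untreated cell-only wells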
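Test system: LL 47 human lung fibroblasts; Quantity: 1,150 cells/well; Buffer or medium: IMEM plus 15% FBS; Dosing: tenfold compound dosing solution, DMSO at 0.1%; Timing: overnight cell rest, 72 h compound treatment at 37 °C; Detection: ATP-based CellTiter-Glo luminescent readout; Read-out basis: viability percentage against median untreated-cell control; Controls: cell-only wells, no compound.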
HUVEC prolif 384: human endothelial cell proliferation inhibition | HUVEC proliferation, CellTiter-Glo luminescence, 72 h; active compounds read low | 86,000 tested, 1.1% active | viability, % at 10 µM (by protocol) | AID 648;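 active = viability at or below 30%; inactive = viability above 30%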;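 also: 100% = median luminescence of DMSO-only cell control wells on each plate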
An asterisk follows results filed as active; x = no result shown. Only a selection was taken, and hits are over-represented in it overall.

SMILES	HCT116 PTEN-null	H69AR inhibit	HCT116 bCat-KO	Fibroblast inh	HUVEC prolif 384
Cn1c(N2CCN(c3ccccn3)CC2)nc2c1c(=O)n(Cc1ccccc1Cl)c(=O)n2C	x	23.4*	x	91.9	83.9
O=C(CSc1ncnc2c1nnn2-c1ccc(F)cc1)NCC1CCCO1 (configuration not stated)	28.2	48.9	5.8*	97.5	90.1
O=C(Nc1nc(-c2ccccc2)cs1)c1ccc2c(c1)S(=O)(=O)c1ccccc1C2=O	2.5*	x	4.0*	x	x
CNc1sc(C(=O)c2cccs2)c(N)c1-c1nc2ccccc2s1	81.4	62.6	79.5	83.0	59.8
CC(=O)Oc1c(C)cc(Cl)cc1C(=O)Nc1ccc([N+](=O)[O-])cc1Cl	1.8*	x	1.1*	x	x
O=C(Cc1ccccc1)Nc1cccc(N2C(=O)C=CC2=O)c1	90.3	x	97.5	x	x
COc1ccc(-n2nnnc2SCC(=O)c2cccc(OC)c2)cc1	46.1	86.4	35.9	98.8	57.5
COc1ccccc1/C=c1\sc2nc(-c3ccco3)nn2c1=O	108.6	35.8*	92.1	96.5	97.2
COc1ccc(NS(=O)(=O)c2cc(C)ccc2C)cc1	11.5	13.5*	7.7	77.8	62.0
Clc1ccccc1-c1nc2nc3ccccc3nc2n1-c1ccc2c(c1)OCO2	77.6	x	73.8	x	x
CCCCN1CNC(=S)N(Cc2ccccc2)C1	89.7	x	88.5	x	x
O=C(CNc1cc(S(=O)(=O)N2CCCC2)ccc1OCC(F)(F)F)Nc1cccc(C(F)(F)F)c1	45.6	x	47.9	x	x
O=C(COC(=O)Cn1cnc2ccccc2c1=O)Nc1cc(Cl)ccc1[N+](=O)[O-]	93.2	x	94.4	x	x
O=C(Nc1nnc(-c2ccccc2SCc2ccccc2F)s1)Nc1ccccc1F	1.4*	15.9*	1.3*	26.2*	65.8
Nc1cccc(C(=O)Nc2ccc3nc(-c4cccnc4)[nH]c3c2)c1	93.9	66.3	96.5	112.6	109.8
CC1=NNC(=O)/C1=C\c1cn(-c2ccccc2)nc1-c1ccc(Cl)cc1	1.4*	x	1.4*	x	x
O=C(Nc1ccc(Cl)cc1)Nc1nc(-c2sccc2Br)cs1	12.7	x	3.8*	x	x
CNC(=O)C1CC(=O)N(CCCc2ccccc2)C(=Nc2ccccc2)S1 (configuration not stated)	86.6	83.5	95.1	86.8	78.0
CC(=O)Nc1ccc2nc(-c3cccs3)[nH]c2c1	93.5	89.6	88.9	110.2	106.1
O=C(C1CCN(S(=O)(=O)c2ccc(F)cc2)CC1)N1CC=C(c2ccccc2)CC1	96.9	77.0	91.4	92.6	92.7
Cc1ccccc1/C(N)=N/O	101.3	x	84.1	x	x
COc1ccc(C(=O)CSc2nc3ccc([N+](=O)[O-])cc3[nH]2)cc1	78.0	x	84.6	x	x
COc1cc(CNCc2ccccn2)ccc1OCC(N)=O	101.7	x	110.4	x	x
Cc1ccc2nc(N(CCCN(C)C)C(=O)CCc3ccccc3)sc2c1	1.5*	x	2.4*	x	x
O=C(CSc1nnc(-c2cccs2)n1-c1ccccc1)Nc1ccccc1	48.9	63.6	55.7	41.5*	79.8
SMILES	HCT116 PTEN-null	H69AR inhibit	HCT116 bCat-KO	Fibroblast inh	HUVEC prolif 384
CCOc1ccc(Cl)cc1S(=O)(=O)N1CCN(c2ccc(C)c(C)c2)CC1	70.0	39.2*	67.2	91.3	93.4
CCOC(=O)CSC1=C(C#N)C(c2ccccc2OC)CC(=O)N1 (configuration not stated)	34.9	24.9*	30.9	76.1	65.7
CCOC(=O)c1cnn(-c2nc3sc4c(c3c(=O)[nH]2)CCCC4)c1N	x	29.5*	x	45.1*	36.7
O=C(O)CN(CC(=O)O)CC(=O)O	x	98.5	x	89.7	99.9
Cc1nc([N+](=O)[O-])nn1C12CC3CC(CC(Cl)(C3)C1)C2	98.0	x	89.5	x	x
O=C(CNC(=O)c1ccc(S(=O)(=O)N2CCCC2)cc1)N/N=C/c1ccc(Cl)cc1Cl	58.9	x	59.9	x	x
O=C(c1cc2nc(-c3ccccc3)cc(-c3ccccc3)n2n1)N1CCN(C(=O)c2ccco2)CC1	6.6	24.8*	14.1	88.6	71.2
CC1=C(C)C(=O)NC(Nc2nc(C)c3cc(C)cc(C)c3n2)N1 (configuration not stated)	x	24.2*	x	13.5*	23.7*
Cc1cc(Cl)ccc1N=c1ssnc1Cl	57.6	2.2*	12.9	100.7	39.5
CCOC(=O)N1CCC(NC(=O)c2cc(C(=O)NC3CCCC3)ccc2CO)CC1	92.9	102.4	90.0	87.6	113.2
Cc1c(C(=O)NN2CCN(C)CC2)cccc1[N+](=O)[O-]	100.5	x	100.3	x	x
Cc1cc(-n2c(SCC(=O)NCc3cccs3)nc3n[nH]c(C)c3c2=N)ccc1Cl	x	24.5*	60.1	85.3	45.4
CC1CN(S(=O)(=O)c2cccc(C(=O)OCC(=O)Nc3ccc4c(c3)OCO4)c2)CC(C)O1 (configuration not stated)	77.3	1.0*	80.7	99.0	84.8
CCn1c(SCC(=O)Nc2nc(C)cs2)nnc1C(NC(=O)c1ccccc1Cl)C(C)C (configuration not stated)	93.0	38.0*	95.3	99.0	94.1
Nc1nonc1-c1nc2ccccc2n1CC(=O)NC1CCCC1	90.7	87.4	86.7	99.3	96.3
Cc1cccc(C(=O)NC(=S)N2CCc3ccccc3C2)c1	97.5	x	98.1	x	x
CCCCn1nc(C(=O)Oc2ccc3c(C)cc(=O)oc3c2)c2ccccc2c1=O	99.6	x	95.8	x	x
COc1ccc(CNC(=O)CCSc2nc(-c3ccc4c(c3)OCO4)cc(C(F)(F)F)n2)cc1	60.7	32.6*	70.7	96.6	64.1
Cc1ccc(C(=O)/C=C/c2cn(CN3CCN(C)CC3)c3ccccc23)cc1	72.2	5.8*	69.8	89.3	63.7
CCOC(=O)N1CCC(NC(=O)c2ccc3c(c2)N(Cc2ccc(F)cc2)CCS3)CC1	34.0	23.5*	32.4	98.2	82.8
CCCCN1C(=O)CN(CCc2ccccc2)C(=O)C1c1ccc(OC)cc1 (configuration not stated)	86.8	37.7*	91.5	91.9	104.3
O=C(CN1C(=O)C2C3C=CC(C3)C2C1=O)Nc1ccc(S(=O)(=O)N2CCCCC2)cc1 (configuration not stated)	90.9	x	94.8	x	x
CC(C)C(=O)N=C1SC2CS(=O)(=O)CC2N1Cc1ccccc1 (configuration not stated)	95.8	x	99.4	x	x
COC(=O)c1ccccc1NC(=O)COC(C)=O	80.3	6.0*	73.8	x	101.4
CC(=O)Nc1ccc(Cl)cc1C1COC(=O)C1=N (configuration not stated)	89.6	x	94.8	x	x
